According to ChEMBL document CHEMBL3588770, “Novel spirohydantoin derivative as a potent multireceptor-active antipsychotic and antidepressant agent” (Bioorg Med Chem, 2015):
Active and inactive are the calls of the source. The calls are words filed in the database; no cut-off is given here.

Each compound was assayed on Mus musculus (assay: Antianxiety-like activity in Swiss albino mouse assessed as number of punished crossings at 0.06 to 0.5 mg/kg, ip by four-plate test). Conditions: not given.
Type: functional, organism-based
Method in brief: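 Four-plate test in male Swiss albino mice, 8-10 per dose, dosed i.p. in Tween 80 vehicle. After 15-s habituation, a 0.8 mA, 0.5 s foot shock was given at each plate crossing, with a 3 s shock-free interval. Punished crossings were counted over a 1-min session.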

Compound | Activity
O=C1CCc2ccc(OCCCCN3CCN(c4cccc(Cl)c4Cl)CC3)cc2N1 [ARIPIPRAZOLE] | inactive

Each compound was assayed on Mus musculus (assay: Toxicity in ip dosed CD-1 mouse assessed as minimum dose required for induction of catalepsy by bar test). Conditions: in vivo.
Type: organism-based
Method in brief: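 Male CD-1 mice, 10 per group, given compound i.p. (1% Tween 80 suspension). Forelimbs were placed on a horizontal rod 4 cm high at 30, 60 and 120 min. Catalepsy was scored up to 3 (≥60 s on bar). Minimum cataleptogenic dose is the lowest dose giving a mean score ≥1 at any of those times.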

Compound | Activity
O=C1CCc2ccc(OCCCCN3CCN(c4cccc(Cl)c4Cl)CC3)cc2N1 [ARIPIPRAZOLE] | 1 mg/kg

These compounds were tested against T1, 5-hydroxytryptamine receptor 1A (Rattus norvegicus, UniProt P19327) (assay: Displacement of [3H]-8-OH-DPAT from 5-HT1A receptor in rat hippocampal membrane by liquid scintillation analysis). Conditions: not given.
T1 sequence (P19327 whole entry): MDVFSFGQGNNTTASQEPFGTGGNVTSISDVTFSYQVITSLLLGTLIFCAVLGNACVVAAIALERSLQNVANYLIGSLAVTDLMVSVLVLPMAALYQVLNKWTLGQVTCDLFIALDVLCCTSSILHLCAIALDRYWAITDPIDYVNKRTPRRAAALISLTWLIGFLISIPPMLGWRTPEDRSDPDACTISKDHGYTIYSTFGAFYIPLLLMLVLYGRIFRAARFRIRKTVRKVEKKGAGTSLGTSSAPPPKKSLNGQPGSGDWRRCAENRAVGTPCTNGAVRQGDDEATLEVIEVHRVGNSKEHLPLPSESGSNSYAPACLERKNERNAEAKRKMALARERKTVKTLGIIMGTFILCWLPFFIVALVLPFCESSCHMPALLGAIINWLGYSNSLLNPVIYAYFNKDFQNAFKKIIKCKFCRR
Type: cell membranes, Hippocampus
Method in brief: (§1)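 Native rat membranes were used: hippocampus with [3H]-8-OH-DPAT (170 Ci/mmol) and 5-HT for non-specific binding; cortex with [3H]-ketanserin (88.0 Ci/mmol) and methysergide; hypothalamus with [3H]-5-CT (34.5 Ci/mmol) and 5-HT. Compounds were tested in triplicate at 7–8 concentrations (10⁻¹¹–10⁻⁴ M). Read-out was liquid scintillation counting. Ki came from nonlinear regression with Cheng-Prusoff, as the mean of at least two experiments.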

Compound | Ki
O=C1NC2(CCC(c3ccccc3)CC2)C(=O)N1CCCCN1CCN(c2cccc(C(F)(F)F)c2)CC1 (centres undefined) | 22 nM
O=C1NC2(CCc3ccccc32)C(=O)N1CCCCN1CCN(c2ccccc2)CC1 (centres undefined) | 75 nM
O=C1NC2(CCCc3ccccc32)C(=O)N1CCCCN1CCN(c2cccc(C(F)(F)F)c2)CC1 (centres undefined) | 5.3 nM
O=C1NC2(CCC(c3ccccc3)CC2)C(=O)N1CCCCN1CCN(c2cccc(Cl)c2)CC1 (centres undefined) | 30 nM
O=C1NC2(CCC(c3ccccc3)CC2)C(=O)N1CCCCN1CCN(c2ccccc2)CC1 (centres undefined) | 35 nM
COc1ccccc1N1CCN(CCCCN2C(=O)NC3(CCC(c4ccccc4)CC3)C2=O)CC1 (centres undefined) | 3 nM

Results, then the compound that gave them:

Ki | Compound
306 nM | O=C1NC2(CCCCC2c2ccccc2)C(=O)N1CCCCN1CCN(c2ccccc2)CC1 (centres undefined)
42 nM | COc1ccccc1N1CCN(CCCCN2C(=O)NC3(CCCCC3c3ccccc3)C2=O)CC1 (centres undefined)
113 nM | O=C1NC2(CCCCC2c2ccccc2)C(=O)N1CCCCN1CCN(c2cccc(Cl)c2)CC1 (centres undefined)
6 nM | O=C1NC2(CCc3ccccc32)C(=O)N1CCCCN1CCN(c2cccc(C(F)(F)F)c2)CC1 (centres undefined)
13 nM | O=C1NC2(CCCc3ccccc32)C(=O)N1CCCCN1CCN(c2ccccc2)CC1 (centres undefined)

These compounds were tested on Mus musculus (assay: Toxicity in ip dosed spontaneous locomotor activity CD-1 mouse model assessed as dose required to cause sedation). Conditions: in vivo.
Type: organism-based
Method in brief: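 CD-1 mice, 8-10 per dose, with compound given i.p. in 1% Tween 80 suspension 60 min before testing. After 30 min habituation in individual cages, ambulation (channel crossings) was counted over 1 h, recorded every 5 min. Mean ± SEM, one-way ANOVA with Bonferroni test.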

Compound | Activity
O=C1CCc2ccc(OCCCCN3CCN(c4cccc(Cl)c4Cl)CC3)cc2N1 [ARIPIPRAZOLE] | 1 mg/kg

Each compound was assayed against 5-hydroxytryptamine receptor 2A (Rattus norvegicus, UniProt P14842) (assay: Displacement of [3H]ketanserin from 5-HT2A receptor in rat cortical membrane by liquid scintillation analysis). Conditions: not given.
Chain of 5-hydroxytryptamine receptor 2A (P14842 whole entry): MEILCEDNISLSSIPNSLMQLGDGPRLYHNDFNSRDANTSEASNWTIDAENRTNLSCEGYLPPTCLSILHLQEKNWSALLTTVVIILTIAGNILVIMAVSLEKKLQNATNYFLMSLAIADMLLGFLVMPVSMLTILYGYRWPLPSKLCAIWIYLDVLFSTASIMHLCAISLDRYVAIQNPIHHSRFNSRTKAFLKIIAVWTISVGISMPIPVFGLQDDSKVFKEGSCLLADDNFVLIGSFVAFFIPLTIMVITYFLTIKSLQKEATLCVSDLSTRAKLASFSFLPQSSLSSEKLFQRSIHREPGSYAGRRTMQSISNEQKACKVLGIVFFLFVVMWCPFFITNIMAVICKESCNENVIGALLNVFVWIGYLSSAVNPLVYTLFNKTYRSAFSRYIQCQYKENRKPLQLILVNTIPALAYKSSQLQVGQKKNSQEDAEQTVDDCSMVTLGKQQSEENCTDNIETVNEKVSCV
Type: cell membranes
Method in brief: as §1

Compound | Ki
O=C1NC2(CCC(c3ccccc3)CC2)C(=O)N1CCCCN1CCN(c2cccc(C(F)(F)F)c2)CC1 (centres undefined) | 122 nM
O=C1NC2(CCc3ccccc32)C(=O)N1CCCCN1CCN(c2ccccc2)CC1 (centres undefined) | 111 nM
O=C1NC2(CCCc3ccccc32)C(=O)N1CCCCN1CCN(c2cccc(C(F)(F)F)c2)CC1 (centres undefined) | 157 nM
O=C1NC2(CCC(c3ccccc3)CC2)C(=O)N1CCCCN1CCN(c2cccc(Cl)c2)CC1 (centres undefined) | 38 nM
O=C1NC2(CCC(c3ccccc3)CC2)C(=O)N1CCCCN1CCN(c2ccccc2)CC1 (centres undefined) | 48 nM
COc1ccccc1N1CCN(CCCCN2C(=O)NC3(CCC(c4ccccc4)CC3)C2=O)CC1 (centres undefined) | 75 nM

Continued, values first:

Ki | Compound
414 nM | O=C1NC2(CCCCC2c2ccccc2)C(=O)N1CCCCN1CCN(c2ccccc2)CC1 (centres undefined)
498 nM | COc1ccccc1N1CCN(CCCCN2C(=O)NC3(CCCCC3c3ccccc3)C2=O)CC1 (centres undefined)
171 nM | O=C1NC2(CCCCC2c2ccccc2)C(=O)N1CCCCN1CCN(c2cccc(Cl)c2)CC1 (centres undefined)
87 nM | O=C1NC2(CCc3ccccc32)C(=O)N1CCCCN1CCN(c2cccc(C(F)(F)F)c2)CC1 (centres undefined)
77 nM | O=C1NC2(CCCc3ccccc32)C(=O)N1CCCCN1CCN(c2ccccc2)CC1 (centres undefined)

These compounds were tested on Mus musculus (assay: Antipsychotic activity in ip dosed CD-1 mouse assessed as inhibition of D-amphetamine-induced hyperlocomotor activity). Conditions: not given.
Type: functional, organism-based
Method in brief: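 Male CD-1 mice, 8-10 per dose. d-Amphetamine was given s.c. 30 min pretest; test compound i.p. 60 min pretest in 1% Tween 80. After 30 min habituation in the activity monitor, ambulation crossings were counted for 1 h, recorded every 5 min.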

Compound | inhibition
O=C1CCc2ccc(OCCCCN3CCN(c4cccc(Cl)c4Cl)CC3)cc2N1 [ARIPIPRAZOLE] | Dose-dependent effect

These compounds were tested on Mus musculus (assay: Anti-depressant like activity in Swiss albino mouse assessed as shortening of immobility time at 0.01 to 0.1 mg/kg, ip by forced swim test). Conditions: not given.
Type: functional, organism-based

Compound | inhibition
O=C1CCc2ccc(OCCCCN3CCN(c4cccc(Cl)c4Cl)CC3)cc2N1 [ARIPIPRAZOLE] | inactive

What follows are compounds tested against 5-hydroxytryptamine receptor 7 (Rattus norvegicus, UniProt P32305) (assay: Displacement of [3H]-5-CT from 5-HT7 receptor in rat hypothalamic membrane by liquid scintillation analysis). Conditions: not given.
Chain of 5-hydroxytryptamine receptor 7 (P32305 whole entry): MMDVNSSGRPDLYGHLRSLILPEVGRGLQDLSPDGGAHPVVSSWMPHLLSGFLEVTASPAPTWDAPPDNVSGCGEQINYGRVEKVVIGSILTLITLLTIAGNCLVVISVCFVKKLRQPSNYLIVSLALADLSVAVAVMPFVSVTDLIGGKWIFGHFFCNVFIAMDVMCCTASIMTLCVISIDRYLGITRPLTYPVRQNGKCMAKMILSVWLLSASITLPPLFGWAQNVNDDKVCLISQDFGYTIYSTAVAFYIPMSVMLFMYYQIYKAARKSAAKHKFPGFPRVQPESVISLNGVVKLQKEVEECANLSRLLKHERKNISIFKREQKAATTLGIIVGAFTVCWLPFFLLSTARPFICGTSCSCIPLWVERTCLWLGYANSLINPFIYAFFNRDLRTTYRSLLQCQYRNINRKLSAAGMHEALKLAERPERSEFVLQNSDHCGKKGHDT
Type: cell membranes
Method in brief: as §1

Compound | Ki
O=C1NC2(CCC(c3ccccc3)CC2)C(=O)N1CCCCN1CCN(c2cccc(C(F)(F)F)c2)CC1 (centres undefined) | 379 nM
O=C1NC2(CCc3ccccc32)C(=O)N1CCCCN1CCN(c2ccccc2)CC1 (centres undefined) | 93 nM
O=C1NC2(CCCc3ccccc32)C(=O)N1CCCCN1CCN(c2cccc(C(F)(F)F)c2)CC1 (centres undefined) | 117 nM
O=C1NC2(CCC(c3ccccc3)CC2)C(=O)N1CCCCN1CCN(c2cccc(Cl)c2)CC1 (centres undefined) | 768 nM
O=C1NC2(CCC(c3ccccc3)CC2)C(=O)N1CCCCN1CCN(c2ccccc2)CC1 (centres undefined) | 515 nM
COc1ccccc1N1CCN(CCCCN2C(=O)NC3(CCC(c4ccccc4)CC3)C2=O)CC1 (centres undefined) | 130 nM

Now from value to compound:

Ki | Compound
1500 nM | O=C1NC2(CCCCC2c2ccccc2)C(=O)N1CCCCN1CCN(c2ccccc2)CC1 (centres undefined)
63 nM | COc1ccccc1N1CCN(CCCCN2C(=O)NC3(CCCCC3c3ccccc3)C2=O)CC1 (centres undefined)
43 nM | O=C1NC2(CCCCC2c2ccccc2)C(=O)N1CCCCN1CCN(c2cccc(Cl)c2)CC1 (centres undefined)
67 nM | O=C1NC2(CCc3ccccc32)C(=O)N1CCCCN1CCN(c2cccc(C(F)(F)F)c2)CC1 (centres undefined)
116 nM | O=C1NC2(CCCc3ccccc32)C(=O)N1CCCCN1CCN(c2ccccc2)CC1 (centres undefined)

What follows are compounds tested against D(2) dopamine receptor (Rattus norvegicus, UniProt P61169) (assay: Displacement of [3H]spiperone from D2 receptor in rat striatum by liquid scintillation counting analysis). Conditions: not given.
Chain of D(2) dopamine receptor (P61169 whole entry): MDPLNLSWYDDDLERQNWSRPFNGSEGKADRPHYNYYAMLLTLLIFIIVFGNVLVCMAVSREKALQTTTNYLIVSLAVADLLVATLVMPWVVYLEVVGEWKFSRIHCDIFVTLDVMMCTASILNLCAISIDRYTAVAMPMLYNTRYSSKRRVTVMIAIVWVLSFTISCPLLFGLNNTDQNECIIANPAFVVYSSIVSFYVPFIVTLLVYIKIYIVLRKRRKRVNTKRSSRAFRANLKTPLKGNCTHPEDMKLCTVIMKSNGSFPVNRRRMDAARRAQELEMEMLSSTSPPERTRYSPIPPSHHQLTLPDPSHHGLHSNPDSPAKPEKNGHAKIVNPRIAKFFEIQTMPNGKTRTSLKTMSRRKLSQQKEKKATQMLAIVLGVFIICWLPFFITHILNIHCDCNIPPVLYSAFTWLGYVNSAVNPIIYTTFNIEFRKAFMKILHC
Method in brief: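 Rat striatal membranes with [3H]-spiperone. Compounds were tested in triplicate at 7–8 concentrations (10⁻¹¹–10⁻⁴). Ki values were calculated.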

Compound | Ki
O=C1NC2(CCC(c3ccccc3)CC2)C(=O)N1CCCCN1CCN(c2cccc(C(F)(F)F)c2)CC1 (centres undefined) | > 10000 nM
O=C1NC2(CCCc3ccccc32)C(=O)N1CCCCN1CCN(c2cccc(C(F)(F)F)c2)CC1 (centres undefined) | 608 nM
O=C1NC2(CCC(c3ccccc3)CC2)C(=O)N1CCCCN1CCN(c2cccc(Cl)c2)CC1 (centres undefined) | > 10000 nM
COc1ccccc1N1CCN(CCCCN2C(=O)NC3(CCC(c4ccccc4)CC3)C2=O)CC1 (centres undefined) | 79 nM

The remaining lines, values ahead:

Ki | Compound
412 nM | O=C1NC2(CCc3ccccc32)C(=O)N1CCCCN1CCN(c2cccc(C(F)(F)F)c2)CC1 (centres undefined)
743 nM | O=C1NC2(CCCc3ccccc32)C(=O)N1CCCCN1CCN(c2ccccc2)CC1 (centres undefined)
